Laboratory results taken from ChEMBL document CHEMBL4837188, “Identification of Novel Tricyclic Benzo[1,3]oxazinyloxazolidinones as Potent Antibacterial Agents with Excellent Pharmacokinetic Profiles against Drug-Resistant Pathogens” (J Med Chem, 2021).
≈ marks a conversion by molar mass, not a printed value.

What was measured:
[1] = tested on: Bacillus subtilis; assay: Antibacterial activity against Bacillus subtilis 168 assessed as inhibition of bacterial growth incubated for 18 hrs by broth microdilution method; type: functional
Procedure, shortened: (§1)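 Broth microdilution in 96-well plates. Media: cation-adjusted Mueller−Hinton broth for S. aureus, brain heart infusion for VRE, Mueller−Hinton broth for the other strains. Incubated at 37 °C for 18 h, then A600 read. Percent growth inhibition calculated against 1% DMSO vehicle.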

[2] = tested on: Staphylococcus aureus; assay: Antibacterial activity against Staphylococcus aureus ATCC 29213 assessed as inhibition of bacterial growth incubated for 18 hrs by broth microdilution method; type: functional; procedure, shortened: as §1
[3] = tested on: Escherichia coli; assay: Antibacterial activity against Escherichia coli 25922 assessed as inhibition of bacterial growth incubated for 18 hrs by broth microdilution method; type: functional; conditions: ATCC 25922; procedure, shortened: as §1
[4] = tested on: Mycobacterium tuberculosis; assay: Antitubercular activity against Mycobacterium tuberculosis H37Rv assessed as inhibition of bacterial growth incubated for 7 days by MABA; type: functional; conditions: 168 h, time 7 day
Procedure, shortened: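 Microplate alamar blue assay. H37Rv or clinical isolates were grown to late log phase in 7H9 broth with glycerol, Tween 80 and ADC, then 2 × 10⁵ CFU added to two-fold dilutions. Final range 32–0.5 μg/mL, lowered to 2–0.016 μg/mL for active compounds. 37 °C, 7 days, then alamar blue 16 h. Fluorescence 530/590 nm. MIC is the lowest concentration giving ≥90% reduction; INH and RFP were controls.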

[5] = tested on: Staphylococcus epidermidis; assay: Antibacterial activity against methicillin resistant Staphylococcus epidermidis assessed as bacterial growth inhibition after 18 hrs by broth microdilution method; type: functional
[6] = tested on: Staphylococcus aureus; assay: Antibacterial activity against methicillin resistant Staphylococcus aureus assessed as bacterial growth inhibition after 18 hrs by broth microdilution method; type: functional
[7] = tested on: Enterococcus; assay: Antibacterial activity against vancomycin resistant Enterococcus assessed as bacterial growth inhibition after 18 hrs by broth microdilution method; type: functional
[8] = tested on: Staphylococcus aureus; assay: Antibacterial activity against vancomycin intermediate Staphylococcus aureus assessed as bacterial growth inhibition after 18 hrs by broth microdilution method; type: functional
[9] = Metabolic stability in CD-1 mouse liver microsomes assessed as substrate remaining in presence of NADPH incubated for 30 mins by LC-MS analysis; type: ADME, Microsome; conditions: read-out: Stabilty
Procedure, shortened: (§2)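 Microsomes from male CD-1 mouse or pooled human, 1 mg/mL protein in 0.05 M phosphate buffer pH 7.4. Compound at final 0.1 μM with DMSO cosolvent. Incubated at 37 °C with 1 mM NADPH, or with buffer in place of NADPH. Sampled at 0 and 30 min and quenched with acetonitrile. LC−MS measurement; substrate remaining at 30 min normalized to time zero.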

[10] = Metabolic stability in pooled human liver microsomes assessed as substrate remaining in presence of NADPH incubated for 30 mins by LC-MS analysis; type: ADME, Microsome; conditions: read-out: Stabilty; procedure, shortened: as §2
[11] = Metabolic stability in CD-1 mouse liver microsomes incubated for 30 mins by LC-MS analysis; type: ADME, Microsome; procedure, shortened: as §2
[12] = Metabolic stability in pooled human liver microsomes incubated for 30 mins by LC-MS analysis; type: ADME, Microsome; conditions: read-out: Stabilty; procedure, shortened: as §2
[13] = tested on: Enterococcus faecium; assay: Antibacterial activity against Enterococcus faecium ATCC 49624 assessed as bacterial growth inhibition after 18 hrs by broth microdilution method; type: functional; procedure, shortened: as §1
[14] = tested on: Enterococcus faecium; assay: Antibacterial activity against linezolid resistant Enterococcus faecium 13549 assessed as bacterial growth inhibition after 18 hrs by broth microdilution method; type: functional
[15] = tested on: Enterococcus faecalis; assay: Antibacterial activity against linezolid resistant Enterococcus faecalis assessed as bacterial growth inhibition after 18 hrs by broth microdilution method; type: functional
[16] = tested on: Staphylococcus capitis; assay: Antibacterial activity against linezolid resistant Staphylococcus capitis assessed as bacterial growth inhibition after 18 hrs by broth microdilution method; type: functional
[17] = tested on: Enterococcus faecalis; assay: Antibacterial activity against Enterococcus faecalis ATCC 29212 assessed as bacterial growth inhibition after 18 hrs by broth microdilution method; type: functional; procedure, shortened: as §1
[18] = Mycobacterium tuberculosis, H37Rv, read-out: MIC

| Compound | MIC [1] | MIC [2] | MIC [3] | MIC [4, 18] | further results |
| --- | --- | --- | --- | --- | --- |
| Cn1nnc(-c2ccc(-c3cc4c(cc3F)O[C@H]3[C@H](CN)OC(=O)N3C4)cn2)n1 | > 64 µg/mL | 32 µg/mL (≈ 80.5 µM) | > 64 µg/mL | 0.47 µg/mL (≈ 1.18 µM) |  |
| N#Cc1ccc(-c2cc3c(cc2F)CN2C(=O)O[C@@H](CN)[C@@H]2O3)cn1 (racemic) | > 64 µg/mL | > 64 µg/mL | > 64 µg/mL | > 32 µg/mL |  |
| N#Cc1ccc(-c2ccc3c(c2)CN2C(=O)O[C@@H](CN)[C@@H]2O3)cn1 | > 64 µg/mL | > 64 µg/mL | > 64 µg/mL | 2.94 µg/mL (≈ 9.12 µM) |  |
| CC(=O)NCC1OC(=O)N2Cc3cc(-c4ccc(C#N)nc4)c(F)cc3OC12 (racemic; trans) |  |  |  |  | MIC [4]: 1.58 µg/mL (≈ 4.13 µM) |
| CC1(C)S[C@@H]2[C@H](NC(=O)[C@H](N)c3ccccc3)C(=O)N2[C@H]1C(=O)O [AMPICILLIN] | 0.25 µg/mL (≈ 0.715 µM) | 0.25 µg/mL (≈ 0.715 µM) |  |  | MIC [5]: > 32 µg/mL; MIC [6]: > 32 µg/mL |
| CC(=O)NC[C@@H]1OC(=O)N2Cc3cc(-c4ccc(C#N)nc4)ccc3O[C@@H]12 | 1 µg/mL (≈ 2.74 µM) | 0.5 µg/mL (≈ 1.37 µM) | > 64 µg/mL | 12.2 µg/mL (≈ 33.6 µM) |  |
| NC[C@@H]1OC(=O)N2Cc3cc(F)c(N4CCOCC4)cc3O[C@@H]12 (racemic) |  |  |  | > 32 µg/mL |  |
| CN[C@H](CC(C)C)C(=O)N[C@H]1C(=O)N[C@@H](CC(N)=O)C(=O)N[C@H]2C(=O)N[C@H]3C(=O)N[C@H](C(=O)N[C@H](C(=O)O)c4cc(O)cc(O)c4-c4cc3ccc4O)[C@H](O)c3ccc(c(Cl)c3)Oc3cc2cc(c3O[C@@H]2O[C@H](CO)[C@@H](O)[C@H](O)[C@H]2O[C@H]2C[C@](C)(N)[C@H](O)[C@H](C)O2)Oc2ccc(cc2Cl)[C@H]1O [VANCOMYCIN] | 0.25 µg/mL (≈ 0.173 µM) |  | 64 µg/mL (≈ 44.2 µM) |  | MIC [5]: < 2 µg/mL; MIC [7]: > 32 µg/mL; MIC [8]: > 32 µg/mL |
| CC(=O)NC[C@@H]1OC(=O)N2Cc3cc(N4CCOCC4)c(F)cc3O[C@@H]12 | 8 µg/mL (≈ 21.9 µM) | 2 µg/mL (≈ 5.47 µM) | > 64 µg/mL | 31.7 µg/mL (≈ 86.8 µM) |  |
| CC(=O)NC[C@@H]1OC(=O)N2c3cc(F)c(Br)cc3OC[C@@H]12 |  |  |  |  | remaining at 0.5 h [9]: 73.4%; remaining at 0.5 h [10]: 71.4%; Stabilty ([11]; mouse, microsomes, 0.5 h): 125%; remaining at 0.5 h [12]: 110% |
| N#Cc1ccc(-c2cc3c(cc2F)O[C@H]2[C@H](CN)OC(=O)N2C3)cn1 |  |  |  | 0.26 µg/mL (≈ 0.764 µM) |  |
| CC(=O)NC[C@@H]1OC(=O)N2Cc3cc(N4CCOCC4)ccc3O[C@@H]12 |  |  |  | > 32 µg/mL |  |
| CC(=O)NC[C@@H]1OC(=O)N2Cc3cc(F)c(N4CCOCC4)cc3O[C@@H]12 (racemic) |  |  |  | > 32 µg/mL |  |
| CC(=O)NCC1OC(=O)N2Cc3cc(-c4ccc(C#N)nc4)c(F)cc3OC12 (racemic; cis) |  |  |  |  | MIC [4]: 15.51 µg/mL (≈ 40.6 µM) |
| NC[C@@H]1OC(=O)N2Cc3cc(N4CCOCC4)c(F)cc3O[C@@H]12 | > 64 µg/mL | > 64 µg/mL | > 64 µg/mL | > 32 µg/mL |  |
| CC(=O)NC[C@@H]1OC(=O)N2Cc3cc(Br)c(F)cc3O[C@@H]12 |  |  |  |  | remaining at 0.5 h [9]: 105%; remaining at 0.5 h [10]: 111%; remaining at 0.5 h ([11]; CD-1, mouse, liver microsomes, read-out: Stabilty): 102%; remaining at 0.5 h [12]: 93.8% |
| CC(=O)NC[C@@H]1OC(=O)N2Cc3cc(F)c(-c4ccc(C#N)nc4)cc3O[C@@H]12 (racemic) | > 64 µg/mL | > 64 µg/mL | > 64 µg/mL | > 32 µg/mL |  |
| CC(=O)NC[C@H]1OC(=O)N2Cc3cc(-c4ccc(C#N)nc4)c(F)cc3O[C@H]12 |  | > 64 µg/mL |  | > 32 µg/mL |  |
| NC[C@@H]1OC(=O)N2Cc3cc(N4CCOCC4)ccc3O[C@@H]12 |  |  |  | > 32 µg/mL |  |
| CC(=O)NC[C@@H]1OC(=O)N2Cc3cc(-c4ccc(-c5nnn(C)n5)nc4)c(F)cc3O[C@@H]12 | 0.125 µg/mL (≈ 0.284 µM) | 0.125 µg/mL (≈ 0.284 µM) | > 64 µg/mL | 0.54 µg/mL (≈ 1.23 µM) | MIC [13]: 1 µg/mL (≈ 2.28 µM); MIC [14]: 2 µg/mL (≈ 4.55 µM); MIC [5]: 1 µg/mL (≈ 2.28 µM); MIC [7]: 0.25 µg/mL (≈ 0.569 µM); MIC [6]: 0.5 µg/mL (≈ 1.14 µM); MIC [15]: 1 µg/mL (≈ 2.28 µM); MIC [16]: 2 µg/mL (≈ 4.55 µM); MIC [17]: 0.5 µg/mL (≈ 1.14 µM); MIC [8]: 0.5 µg/mL (≈ 1.14 µM) |
| CC(=O)NC[C@H]1CN(c2ccc(N3CCOCC3)c(F)c2)C(=O)O1 [LINEZOLID] | 0.25 µg/mL (≈ 0.741 µM) | 0.125 µg/mL (≈ 0.371 µM) | > 64 µg/mL | 0.88 µg/mL (≈ 2.61 µM) | MIC [13]: 2 µg/mL (≈ 5.93 µM); MIC [14]: 8 µg/mL (≈ 23.7 µM); MIC [16]: ≥ 16 µg/mL |
